# Data from ChEMBL document CHEMBL1949596, “Chromophenazines from the terrestrial Streptomyces sp. Ank 315” (2012).
# Calls of active or inactive are those of the source. The rule behind the calls is not given here.
# Assays:
# Bacillus subtilis = assay: Antimicrobial activity against Bacillus subtilis by agar diffusion method; type: functional
# Method in brief: (§1)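 Pure compounds applied to paper disks at 40 μg/disk and tested by agar diffusion against Bacillus subtilis, Escherichia coli, Staphylococcus aureus and the fungus Mucor miehei (Tü284). Activity was read from the agar plates.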
# Staphylococcus aureus = assay: Antimicrobial activity against Staphylococcus aureus by agar diffusion method; type: functional, organism-based; method in brief: as §1
# Escherichia coli = assay: Antimicrobial activity against Escherichia coli by agar diffusion method; type: functional; method in brief: as §1
# Rhizomucor miehei = assay: Antimicrobial activity against Mucor miehei by agar diffusion method; type: functional; method in brief: as §1
Compound,Activity (Bacillus subtilis),Activity (Staphylococcus aureus),Activity (Escherichia coli),Activity (Rhizomucor miehei),inhibition zone (IZ) (Bacillus subtilis) [mm],inhibition zone (IZ) (Escherichia coli) [mm],inhibition zone (IZ) (Rhizomucor miehei) [mm]
CC(C)=CCN1c2cc(C(=O)c3ccccc3)ccc2Nc2c(C(N)=O)cc(C(=O)c3ccccc3)cc21,inactive,inactive,inactive,inactive,,,
CC(C)=CCn1c2cc(=O)c3cc(C)ccc3c-2nc2ccccc21,inactive,inactive,inactive,inactive,,,
CC(C)=CCn1c2cc(=O)ccc-2nc2c(C(N)=O)cccc21,inactive,inactive,inactive,inactive,,,
CC(C)=CCN1c2ccccc2Nc2c(C(=O)O)cc(C(=O)c3ccccc3)cc21 [CHROMOPHENAZINE D],,,,,10,10,10
CC(C)=CCc1cc(=O)cc2n(C)c3cccc(C(=O)O)c3nc1-2,inactive,inactive,inactive,inactive,,,
CC(C)=CCn1c2cc(=O)c3cc(C)ccc3c-2nc2c(C(=O)O)cccc21,inactive,inactive,inactive,inactive,,,
